Measured values reported in ChEMBL document CHEMBL5724801, “EUbOPEN Chemogenomics Library - Multiplex” (2024).
Where “and” joins values, the source holds several entries; their conditions need not be identical. Equal entries are not always repeated.

Tested on: Fibroblast
Assay: Multiplex assay against human fibroblast
Type: toxicity, cell-based
Summary of the method: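 Cells were classed with CellPathfinder machine-learning gating, first as Hoechst high-intensity objects or normal cells, then (normal cells) as healthy, pyknosed or fragmented nuclei, and finally (pyknosed cells) as mitotic or apoptotic. Staining of live cells at seeding used Hoechst33342, BioTracker Green Microtubule Cytoskeleton Dye, MitoTracker Red and Annexin V Alexa Fluor 680, with imaging on a CQ1 microscope at 37°C and 5% CO2 after compound addition. Tubulin, mitochondrial-mass and membrane-permeability phenotypes are per cents of healthy-nucleus cells.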

[1] = 12 h, 1 µM, compound concentration 1 uM
[2] = 12 h, 10 µM, compound concentration 10 uM
[3] = 24 h, 1 µM, compound concentration 1 uM
[4] = 24 h, 10 µM, compound concentration 10 uM
[5] = 48 h, 1 µM, compound concentration 1 uM
[6] = 48 h, 10 µM, compound concentration 10 uM

SMILES: Cc1c(C(=O)NCCCN(C)C)sc2ncnc(Nc3ccc(F)cc3OC(C)CF)c12 (stereo not given)
- Population Fragmented Nuclei (%) [1]: 17.37% and 8.18%
- Population Healthy Nuclei (%) [1]: 51.64% and 79.93%
- Population Hoechst High Intensity Objects (%) [1]: 0%
- Population Membrane Permeable-Phenotype (%) [1]: 0.91% and 2.79%
- Population Mitochondria Different-Phenotype (%) [1]: 15.45% and 13.95%
- Population Mitotic Cells (%) [1]: 92.42% and 75%
- Population Normal (%) [1]: 100%
- Population Pyknosed Nuclei (%) [1]: 30.99% and 11.9%
- Population Tubulin-Different-Phenotype (%) [1]: 30.91% and 38.14%
- Total Cell Count [1]: 213 and 269
- Population Apoptotic (%) [2]: 19.3% and 27.27%
- Population Fragmented Nuclei (%) [2]: 12.69% and 4.88%
- Population Healthy Nuclei (%) [2]: 43.46% and 60.98%
- Population Hoechst High Intensity Objects (%) [2]: 0%
- Population Membrane Permeable-Phenotype (%) [2]: 10.62% and 8%
- Population Mitochondria Different-Phenotype (%) [2]: 35.4% and 21.45%
- Population Mitotic Cells (%) [2]: 80.7% and 72.73%
- Population Normal (%) [2]: 100%
- Population Pyknosed Nuclei (%) [2]: 43.85% and 34.15%
- Population Tubulin-Different-Phenotype (%) [2]: 46.9% and 77.82%
- Total Cell Count [2]: 260 and 451
- Population Fragmented Nuclei (%) [3]: 16.28% and 8.79%
- Population Healthy Nuclei (%) [3]: 68.99% and 76.87%
- Population Hoechst High Intensity Objects (%) [3]: 0%
- Population Membrane Permeable-Phenotype (%) [3]: 2.25% and 3.81%
- Population Mitochondria Different-Phenotype (%) [3]: 5.06% and 8.05%
- Population Mitotic Cells (%) [3]: 94.74% and 72.73%
- Population Normal (%) [3]: 100%
- Population Pyknosed Nuclei (%) [3]: 14.73% and 14.33%
- Population Tubulin-Different-Phenotype (%) [3]: 28.09% and 38.14%
- Total Cell Count [3]: 258 and 307
- Population Apoptotic (%) [4]: 33.11% and 50.51%
- Population Fragmented Nuclei (%) [4]: 9.29% and 4.55%
- Population Healthy Nuclei (%) [4]: 35.69% and 45.45%
- Population Hoechst High Intensity Objects (%) [4]: 0%
- Population Membrane Permeable-Phenotype (%) [4]: 13.54% and 11.11%
- Population Mitochondria Different-Phenotype (%) [4]: 40.62% and 36.11%
- Population Mitotic Cells (%) [4]: 66.89% and 49.49%
- Population Normal (%) [4]: 100%
- Population Pyknosed Nuclei (%) [4]: 55.02% and 50%
- Population Tubulin-Different-Phenotype (%) [4]: 75% and 87.78%
- Total Cell Count [4]: 269 and 396
- Population Apoptotic (%) [5]: 28.57% and 61.54%
- Population Fragmented Nuclei (%) [5]: 15.91% and 10.44%
- Population Healthy Nuclei (%) [5]: 79.55% and 85.44%
- Population Hoechst High Intensity Objects (%) [5]: 0%
- Population Membrane Permeable-Phenotype (%) [5]: 0% and 7.04%
- Population Mitochondria Different-Phenotype (%) [5]: 6.94% and 2.59%
- Population Mitotic Cells (%) [5]: 71.43% and 38.46%
- Population Normal (%) [5]: 100%
- Population Pyknosed Nuclei (%) [5]: 4.55% and 4.11%
- Population Tubulin-Different-Phenotype (%) [5]: 15.92% and 33.7%
- Total Cell Count [5]: 308 and 316
- Population Apoptotic (%) [6]: 51.69% and 82.89%
- Population Fragmented Nuclei (%) [6]: 13.56% and 8.54%
- Population Healthy Nuclei (%) [6]: 48.73% and 29.67%
- Population Hoechst High Intensity Objects (%) [6]: 0%
- Population Membrane Permeable-Phenotype (%) [6]: 14.78% and 17.81%
- Population Mitochondria Different-Phenotype (%) [6]: 50.43% and 54.79%
- Population Mitotic Cells (%) [6]: 48.31% and 17.11%
- Population Normal (%) [6]: 100%
- Population Pyknosed Nuclei (%) [6]: 37.71% and 61.79%
- Population Tubulin-Different-Phenotype (%) [6]: 76.52% and 83.56%
- Total Cell Count [6]: 236 and 246

SMILES: C=CC(=O)N1CCC[C@@H](n2nc(C(=O)Nc3ccc(CC(=O)N(C)C)c(C)c3C)c3c(N)ncnc32)C1
- Population Fragmented Nuclei (%) [1]: 10.1% and 3.17%
- Population Healthy Nuclei (%) [1]: 56.73% and 73.02%
- Population Hoechst High Intensity Objects (%) [1]: 0%
- Population Membrane Permeable-Phenotype (%) [1]: 1.69% and 0.72%
- Population Mitochondria Different-Phenotype (%) [1]: 9.32% and 5.8%
- Population Mitotic Cells (%) [1]: 97.1% and 80%
- Population Normal (%) [1]: 100%
- Population Pyknosed Nuclei (%) [1]: 33.17% and 23.81%
- Population Tubulin-Different-Phenotype (%) [1]: 14.41% and 5.8%
- Total Cell Count [1]: 208 and 189
- Population Apoptotic (%) [2]: 5.56% and 8.57%
- Population Fragmented Nuclei (%) [2]: 8.2% and 7.93%
- Population Healthy Nuclei (%) [2]: 62.3% and 70.73%
- Population Hoechst High Intensity Objects (%) [2]: 0%
- Population Membrane Permeable-Phenotype (%) [2]: 9.65% and 7.76%
- Population Mitochondria Different-Phenotype (%) [2]: 11.4% and 13.79%
- Population Mitotic Cells (%) [2]: 94.44% and 91.43%
- Population Normal (%) [2]: 100%
- Population Pyknosed Nuclei (%) [2]: 29.51% and 21.34%
- Population Tubulin-Different-Phenotype (%) [2]: 21.93% and 32.76%
- Total Cell Count [2]: 183 and 164
- Population Apoptotic (%) [3]: 18.18% and 16.67%
- Population Fragmented Nuclei (%) [3]: 12.88% and 6.53%
- Population Healthy Nuclei (%) [3]: 68.24% and 78.39%
- Population Hoechst High Intensity Objects (%) [3]: 0%
- Population Membrane Permeable-Phenotype (%) [3]: 3.77% and 2.56%
- Population Mitochondria Different-Phenotype (%) [3]: 7.55% and 8.33%
- Population Mitotic Cells (%) [3]: 81.82% and 83.33%
- Population Normal (%) [3]: 100%
- Population Pyknosed Nuclei (%) [3]: 18.88% and 15.08%
- Population Tubulin-Different-Phenotype (%) [3]: 13.21% and 10.26%
- Total Cell Count [3]: 233 and 199
- Population Fragmented Nuclei (%) [4]: 12.56% and 7.73%
- Population Healthy Nuclei (%) [4]: 67.34% and 70.72%
- Population Hoechst High Intensity Objects (%) [4]: 0%
- Population Membrane Permeable-Phenotype (%) [4]: 8.96% and 3.12%
- Population Mitochondria Different-Phenotype (%) [4]: 9.7% and 14.06%
- Population Mitotic Cells (%) [4]: 95% and 84.62%
- Population Normal (%) [4]: 100%
- Population Pyknosed Nuclei (%) [4]: 20.1% and 21.55%
- Population Tubulin-Different-Phenotype (%) [4]: 23.13% and 33.59%
- Total Cell Count [4]: 199 and 181
- Population Apoptotic (%) [5]: 13.79% and 22.22%
- Population Fragmented Nuclei (%) [5]: 7.48% and 7.76%
- Population Healthy Nuclei (%) [5]: 81.1% and 84.02%
- Population Hoechst High Intensity Objects (%) [5]: 0%
- Population Membrane Permeable-Phenotype (%) [5]: 0.97% and 1.63%
- Population Mitotic Cells (%) [5]: 86.21% and 77.78%
- Population Normal (%) [5]: 100%
- Population Pyknosed Nuclei (%) [5]: 11.42% and 8.22%
- Population Tubulin-Different-Phenotype (%) [5]: 5.34% and 12.5%
- Total Cell Count [5]: 254 and 219
- Population Apoptotic (%) [6]: 22.22% and 18.75%
- Population Fragmented Nuclei (%) [6]: 7.14% and 11.46%
- Population Healthy Nuclei (%) [6]: 84.29% and 80.21%
- Population Hoechst High Intensity Objects (%) [6]: 0%
- Population Membrane Permeable-Phenotype (%) [6]: 3.39% and 5.84%
- Population Mitochondria Different-Phenotype (%) [6]: 12.99% and 3.9%
- Population Mitotic Cells (%) [6]: 77.78% and 81.25%
- Population Normal (%) [6]: 100%
- Population Pyknosed Nuclei (%) [6]: 8.57% and 8.33%
- Population Tubulin-Different-Phenotype (%) [6]: 19.21% and 29.22%
- Total Cell Count [6]: 210 and 192

SMILES: Cc1c(-c2cc(-c3ccccc3Cl)no2)cnn1C1CCNCC1.Cl
- Population Fragmented Nuclei (%) [1]: 12.32% and 5.31%
- Population Healthy Nuclei (%) [1]: 58.77% and 79.2%
- Population Hoechst High Intensity Objects (%) [1]: 0%
- Population Membrane Permeable-Phenotype (%) [1]: 4.03% and 3.91%
- Population Mitochondria Different-Phenotype (%) [1]: 17.74% and 8.94%
- Population Mitotic Cells (%) [1]: 93.44% and 68.57%
- Population Normal (%) [1]: 100%
- Population Pyknosed Nuclei (%) [1]: 28.91% and 15.49%
- Population Tubulin-Different-Phenotype (%) [1]: 32.26% and 22.91%
- Total Cell Count [1]: 211 and 226
- Population Apoptotic (%) [2]: 18.52% and 39.56%
- Population Fragmented Nuclei (%) [2]: 8.72% and 4.05%
- Population Healthy Nuclei (%) [2]: 41.74% and 54.95%
- Population Hoechst High Intensity Objects (%) [2]: 0%
- Population Membrane Permeable-Phenotype (%) [2]: 10.99% and 13.93%
- Population Mitochondria Different-Phenotype (%) [2]: 46.15% and 28.69%
- Population Mitotic Cells (%) [2]: 81.48% and 60.44%
- Population Normal (%) [2]: 100%
- Population Pyknosed Nuclei (%) [2]: 49.54% and 40.99%
- Population Tubulin-Different-Phenotype (%) [2]: 73.63% and 83.61%
- Total Cell Count [2]: 218 and 222
- Population Apoptotic (%) [3]: 8% and 20.83%
- Population Fragmented Nuclei (%) [3]: 12.4% and 7.5%
- Population Healthy Nuclei (%) [3]: 67.6% and 82.5%
- Population Hoechst High Intensity Objects (%) [3]: 0%
- Population Membrane Permeable-Phenotype (%) [3]: 4.73% and 1.01%
- Population Mitochondria Different-Phenotype (%) [3]: 7.69% and 3.54%
- Population Mitotic Cells (%) [3]: 92% and 79.17%
- Population Normal (%) [3]: 100%
- Population Pyknosed Nuclei (%) [3]: 20% and 10%
- Population Tubulin-Different-Phenotype (%) [3]: 33.73% and 29.8%
- Total Cell Count [3]: 250 and 240
- Population Apoptotic (%) [4]: 36.97% and 65.81%
- Population Fragmented Nuclei (%) [4]: 10.44% and 3.51%
- Population Healthy Nuclei (%) [4]: 24.18% and 28.07%
- Population Hoechst High Intensity Objects (%) [4]: 0%
- Population Membrane Permeable-Phenotype (%) [4]: 25% and 20.83%
- Population Mitochondria Different-Phenotype (%) [4]: 63.64% and 60.42%
- Population Mitotic Cells (%) [4]: 63.03% and 34.19%
- Population Normal (%) [4]: 100%
- Population Pyknosed Nuclei (%) [4]: 65.38% and 68.42%
- Population Tubulin-Different-Phenotype (%) [4]: 72.73% and 68.75%
- Total Cell Count [4]: 182 and 171
- Population Apoptotic (%) [5]: 25% and 11.11%
- Population Fragmented Nuclei (%) [5]: 10.69% and 10.92%
- Population Healthy Nuclei (%) [5]: 83.79% and 85.92%
- Population Hoechst High Intensity Objects (%) [5]: 0%
- Population Membrane Permeable-Phenotype (%) [5]: 4.12% and 11.48%
- Population Mitochondria Different-Phenotype (%) [5]: 9.05% and 0.82%
- Population Mitotic Cells (%) [5]: 75% and 88.89%
- Population Normal (%) [5]: 100%
- Population Pyknosed Nuclei (%) [5]: 5.52% and 3.17%
- Population Tubulin-Different-Phenotype (%) [5]: 31.28% and 31.15%
- Total Cell Count [5]: 290 and 284
- Population Apoptotic (%) [6]: 53.41% and 92.06%
- Population Fragmented Nuclei (%) [6]: 14.67% and 6.71%
- Population Healthy Nuclei (%) [6]: 37.5% and 51.01%
- Population Hoechst High Intensity Objects (%) [6]: 0%
- Population Mitochondria Different-Phenotype (%) [6]: 43.48% and 21.05%
- Population Normal (%) [6]: 100%
- Population Pyknosed Nuclei (%) [6]: 47.83% and 42.28%
- Population Tubulin-Different-Phenotype (%) [6]: 15.94% and 32.89%
- Total Cell Count [6]: 184 and 149
